{"source": "paper PMC9392492", "about": "(International Journal of Nanomedicine, 2022)", "type_in_all_cases": "in vivo", "key": {"[1]": {"test_system": "acetic acid-induced writhing in mice", "experiment": "Acetic acid writhing test", "details": "i.g.; RJ-III 0.10 mg/kg, aspirin 200 mg/kg", "outline": "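Fasted ICR mice (18–22 g, both sexes), n = 10 per group, received free or SLN-formulated test compound (0.10 mg/kg), aspirin (200 mg/kg) or 0.9% saline, all i.g. Then 0.8% acetic acid (10 mL/kg, i.p.) was injected at 15 or 45 min post-dose, in two separate experiments. Abdominal contortions and hind-paw extensions were counted for 30 min.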"}, "[2]": {"test_system": "hot-plate nociception in mice", "experiment": "Hot plate test", "details": "RJ-III 0.2 mg/kg, aspirin 300 mg/kg", "outline": "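Baseline latency (paw lick or jump) on a 53 ± 0.5°C plate was taken three times, 15 min apart. Mice under 5 s or over 30 s were excluded. Fasted ICR mice (n = 10) then received free or SLN-formulated test compound (0.20 mg/kg), aspirin or saline, all i.g. Latency was re-measured at 15 and 45 min, with a 30 s cutoff.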"}, "[3]": {"test_system": "formalin-induced nociception in mice", "experiment": "Formalin test", "details": "formalin 15 min after i.g. administration; RJ-III 0.10 mg/kg, aspirin 200 mg/kg", "outline": "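Fasted ICR mice, n = 10 per group, were dosed i.g. with free or SLN-formulated test compound (0.10 mg/kg), aspirin (200 mg/kg) or saline. Then 25 μL of 2.5% formalin was injected s.c. into the left hind paw at 15 or 45 min post-dose, in separate experiments. Licking/biting time (s) was scored at 0–5 min (phase I) and 15–30 min (phase II).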"}}, "data": [{"smiles": "CC(=O)Oc1ccccc1C(=O)O", "note": "[aspirin]", "values": [{"measurement": "change in number of writhes between 15 and 45 min", "setting": "[1]", "result": "statistically increases"}, {"measurement": "latency time compared to pretreatment", "setting": "[2]; 15 min after i.g. administration", "result": "increased the latency time"}, {"measurement": "antinociception relative to pretreatment", "setting": "[2]; 45 min after i.g. administration", "result": "no significant analgesic effect"}, {"measurement": "phase I response (licking time) vs normal saline", "setting": "[3]", "result": "no effects"}, {"measurement": "phase II response (licking time) vs normal saline", "setting": "[3]", "result": "suppressed behavioral responses"}]}]}
